ChEMBL document CHEMBL1156459, “Discovery of a small molecule antagonist of the parathyroid hormone receptor by using an N-terminal parathyroid hormone peptide probe” (Proc Natl Acad Sci U S A, 2007)
Square brackets hold non-standard residues; d marks the D form. Peptide text beside a SMILES is read from it. Nle = CCCC[C@H](N)C(=O)O; Aib = CC(C)(N)C(=O)O

Assays:
[1] = Effect on Crem gene expression in rat UMR106 cells after 2 hrs by microarray analysis relative to control; type: functional
Summary of the method: (§1)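 Rat UMR106 cells grown to confluency in DMEM/10% FBS, then moved to 0.1% FBS medium 24 h before treatment. Peptides (100 nM) were added to the medium for 2 or 8 h. Microarray profiling covered 8,799 reporters, with changes called at P < 0.01. Values are fold-change versus untreated control.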

[2] = Effect on c-fos gene expression in rat UMR106 cells after 2 hrs by real time PCR method relative to control; type: functional
Summary of the method: (§2)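 Confluent UMR106 cells were serum-starved (0.1% FBS, 24 h) and then given peptide in the medium for 2 h. Transcripts were quantified by TaqMan real-time RT-PCR, with relative expression levels set from a serial-dilution standard. Expression is reported as change versus untreated control.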

[3] = Effect on Pthr1 gene expression in rat UMR106 cells after 2 hrs by microarray analysis relative to control; type: functional; summary of the method: as §1
[4] = target: T1, Parathyroid hormone/parathyroid hormone-related peptide receptor (Homo sapiens, UniProt Q03431); test: Activity at human PTH/PTH-related peptide receptor expressed in SAOS2 cells assessed as cAMP formation; type: functional, cell-based, SAOS-2
T1 sequence (Q03431 whole entry): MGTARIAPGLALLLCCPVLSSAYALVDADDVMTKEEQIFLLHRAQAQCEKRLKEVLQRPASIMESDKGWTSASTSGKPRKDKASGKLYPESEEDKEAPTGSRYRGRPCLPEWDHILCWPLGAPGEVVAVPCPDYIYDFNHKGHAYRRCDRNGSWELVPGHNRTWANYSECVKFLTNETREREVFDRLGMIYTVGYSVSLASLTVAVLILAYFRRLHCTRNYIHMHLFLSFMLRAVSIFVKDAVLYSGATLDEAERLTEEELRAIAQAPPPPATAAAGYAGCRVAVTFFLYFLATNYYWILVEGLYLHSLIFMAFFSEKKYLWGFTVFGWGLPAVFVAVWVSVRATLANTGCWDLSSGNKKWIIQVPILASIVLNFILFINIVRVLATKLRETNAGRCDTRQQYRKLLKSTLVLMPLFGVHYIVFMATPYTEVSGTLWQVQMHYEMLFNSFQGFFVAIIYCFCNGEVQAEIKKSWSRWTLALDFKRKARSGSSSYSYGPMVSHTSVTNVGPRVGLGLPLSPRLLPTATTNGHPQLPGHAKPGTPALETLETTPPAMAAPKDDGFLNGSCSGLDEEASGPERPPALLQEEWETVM
Summary of the method: (§3)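 Nonconfluent cells grown at 37°C in DMEM with 10% FBS, refed 12–24 h before assay. Rinsed with warm PBS, detached with prewarmed EDTA (37°C, 5–10 min), spun at 300 × g for 5 min. Resuspended in HBSS/5 mM Hepes/0.1% BSA/0.5 mM IBMX, pH 7.4. cAMP read by AlphaScreen.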

[5] = Decrease in collagen synthesis in neonatal CD1 mouse calivaria bone assessed as [3H]proline incorporation; type: functional
[6] = Effect on Ptpn16 gene expression in rat UMR106 cells after 2 hrs by microarray analysis relative to control; type: functional; summary of the method: as §1
[7] = Effect on c-fos gene expression in rat UMR106 cells after 8 hrs by microarray analysis relative to control; type: functional; summary of the method: as §1
[8] = Effect on Pde4b gene expression in rat UMR106 cells after 2 hrs by microarray analysis relative to control; type: functional; summary of the method: as §1
[9] = target: T1, Parathyroid hormone/parathyroid hormone-related peptide receptor; test: Displacement of [125I]DPC-AJ1951 from PTH/PTH-related peptide receptor expressed in HKRK-B28 cells; type: cell-based
Summary of the method: (§4)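 Whole HKRK-B28 cells plated at 30,000/well and incubated overnight at 37°C, 5% CO2. Incubated 3 h at room temperature, washed three times, bound radioactivity counted by scintillation.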

[10] = target: T1, Parathyroid hormone/parathyroid hormone-related peptide receptor; test: Activity at human PTH/PTH-related peptide receptor expressed in HEK293 cells assessed as induction of intracellular calcium mobilization; type: functional, cell-based
[11] = Effect on Bmp3 gene expression in rat UMR106 cells after 8 hrs by microarray analysis relative to control; type: functional; summary of the method: as §1
[12] = target: T1, Parathyroid hormone/parathyroid hormone-related peptide receptor; test: Displacement of [125I]DPC-AJ1951 from PTH/PTH-related peptide receptor expressed in HKRK-B28 cells in presence of SW106; type: cell-based; summary of the method: as §4
[13] = Effect on IL18 gene expression in rat UMR106 cells after 2 hrs by real time PCR method relative to control; type: functional; summary of the method: as §2
[14] = Effect on Pde4b gene expression in rat UMR106 cells after 8 hrs by microarray analysis relative to control; type: functional; summary of the method: as §1
[15] = target: T1, Parathyroid hormone/parathyroid hormone-related peptide receptor; test: Activity at human PTH/PTH-related peptide receptor expressed in HEK293 cells assessed as induction of luciferase activity by CRE-luciferase reporter assay; type: functional, cell-based
[16] = Effect on Ptpn16 gene expression in rat UMR106 cells after 2 hrs by real time PCR method relative to control; type: functional; summary of the method: as §2
[17] = Effect on Pthr1 gene expression in rat UMR106 cells after 2 hrs by real time PCR method relative to control; type: functional; summary of the method: as §2
[18] = Effect on Pde4b gene expression in rat UMR106 cells after 2 hrs by real time PCR method relative to control; type: functional; summary of the method: as §2
[19] = Effect on Ptpn16 gene expression in rat UMR106 cells after 8 hrs by microarray analysis relative to control; type: functional; summary of the method: as §1
[20] = Stability in rat whole blood assessed as half life; type: ADME, tissue-based
Summary of the method: (§5)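 Peptide incubated at 37°C in rat plasma or rat whole blood; half-life determined.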

[21] = Effect on Bmp3 gene expression in rat UMR106 cells after 2 hrs by real time PCR method relative to control; type: functional; summary of the method: as §2
[22] = Effect on IL18 gene expression in rat UMR106 cells after 8 hrs by microarray analysis relative to control; type: functional; summary of the method: as §1
[23] = Stability in rat plasma assessed as half life; type: ADME, cell-free; summary of the method: as §5
Rattus norvegicus = test: Increase in cAMP level in ovariectomized rat plasma after 30 mins at 1 mg/kg, sc relative to control; type: functional; conditions: route subcutaneous
[24] = Increase in trabecular bone mineral density in ovariectomized rat at 0.2 mg/kg, sc; type: functional, Trabecula; conditions: route subcutaneous
[25] = target: T1, Parathyroid hormone/parathyroid hormone-related peptide receptor; test: Binding affinity to PTH/PTH-related peptide receptor expressed in HKRK-B28 cells; type: cell-based; summary of the method: as §4
[26] = Stimulation of osteoclast-mediated bone resorption in fetal Sprague-Dawley rat radii/ulnae assessed as [45Ca]release measured on day 5; type: functional; conditions: 120 h
Summary of the method: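 Fetal rat radii/ulnae prelabelled with 45Ca in utero, dissected and cultured. 45Ca released into the culture medium measured as the osteoclast-mediated resorption read-out.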

[27] = Effect on Crem gene expression in rat UMR106 cells after 2 hrs by real time PCR method relative to control; type: functional; summary of the method: as §2
[28] = target: T2, Parathyroid hormone/parathyroid hormone-related peptide receptor (Rattus norvegicus, UniProt P25961); test: Activity at rat PTH/PTH-related peptide receptor expressed in rat UMR106 cells assessed as cAMP formation; type: functional, cell-based; summary of the method: as §3
T2 sequence (P25961 whole entry): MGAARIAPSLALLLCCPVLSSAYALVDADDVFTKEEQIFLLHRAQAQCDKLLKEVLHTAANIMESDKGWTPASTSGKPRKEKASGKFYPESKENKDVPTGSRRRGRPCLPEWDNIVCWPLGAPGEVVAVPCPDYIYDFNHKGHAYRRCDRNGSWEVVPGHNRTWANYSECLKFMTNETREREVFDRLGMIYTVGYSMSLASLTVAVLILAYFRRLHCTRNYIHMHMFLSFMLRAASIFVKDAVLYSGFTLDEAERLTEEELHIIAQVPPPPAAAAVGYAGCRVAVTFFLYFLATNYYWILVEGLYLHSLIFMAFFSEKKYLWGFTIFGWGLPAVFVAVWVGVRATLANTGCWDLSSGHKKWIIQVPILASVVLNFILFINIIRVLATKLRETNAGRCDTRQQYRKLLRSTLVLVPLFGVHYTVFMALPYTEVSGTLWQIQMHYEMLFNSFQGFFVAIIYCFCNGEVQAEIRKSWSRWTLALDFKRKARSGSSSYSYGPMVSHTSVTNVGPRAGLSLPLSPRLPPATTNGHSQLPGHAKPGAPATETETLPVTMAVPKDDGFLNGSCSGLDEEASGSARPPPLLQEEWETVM

[29] = Effect on Pthr1 gene expression in rat UMR106 cells after 8 hrs by microarray analysis relative to control; type: functional; summary of the method: as §1
[30] = Effect on c-fos gene expression in rat UMR106 cells after 2 hrs by microarray analysis relative to control; type: functional; summary of the method: as §1
[31] = Stimulation of cell proliferation in neonatal CD1 mouse calivaria assessed as increase in [3H]thymidine incorporation; type: functional

EC50 [4]: 2.2 nM
EC50 [5]: 0.2 nM
IC50 [9]: 6.87 nM
EC50 [10]: 26 nM
IC50 [12]: 55.4 nM
EC50 [15]: 0.15 nM
half-life [20]: 15 min
half-life [23]: 20 min
Kd [25]: 21.6 nM
EC50 [26]: 30 nM
EC50 [28]: 1.1 nM
Structure (SMILES): CCCC[C@H](NC(=O)[C@H](CC(C)C)NC(=O)[C@H](CCC(N)=O)NC(=O)[C@@H](NC(=O)[C@H](CCC(=O)O)NC(=O)C(C)(C)NC(=O)[C@@H](NC(=O)C(C)(C)N)C(C)C)[C@@H](C)CC)C(=O)N[C@@H](Cc1cnc[nH]1)C(=O)N[C@@H](CCC(N)=O)C(=O)N[C@@H](CCCNC(=N)N)C(=O)N[C@@H](C)C(=O)N[C@@H](CCCCN)C(=O)N[C@@H](Cc1ccc(O)cc1)C(N)=O (H-[Aib]V[Aib]EIQL[Nle]HQRAKY-NH2)
fold change (FC) [1]: 13
fold change (FC) [2]: 66
fold change (FC) [3]: -2
fold change (FC) [6]: 9
fold change (FC) [7]: 11
fold change (FC) [8]: 11
fold change (FC) [11]: 4
fold change (FC) [13]: 6
fold change (FC) [14]: 9
fold change (FC) [16]: 15
fold change (FC) [17]: -2
fold change (FC) [18]: 4
fold change (FC) [19]: 6
fold change (FC) [21]: 14
fold change (FC) [22]: 18
Activity (Rattus norvegicus): 150%
Activity [24]: 21%
fold change (FC) [27]: 5
fold change (FC) [29]: 3
fold change (FC) [30]: 48
EC50 [31]: 6 nM
